What all share (format): cell-based
Conditions in all cases: HepG2

For experiment [1], the target named is T1, Peroxisome proliferator-activated receptor alpha (Homo sapiens) (UniProt Q07869).
T1 sequence (whole entry): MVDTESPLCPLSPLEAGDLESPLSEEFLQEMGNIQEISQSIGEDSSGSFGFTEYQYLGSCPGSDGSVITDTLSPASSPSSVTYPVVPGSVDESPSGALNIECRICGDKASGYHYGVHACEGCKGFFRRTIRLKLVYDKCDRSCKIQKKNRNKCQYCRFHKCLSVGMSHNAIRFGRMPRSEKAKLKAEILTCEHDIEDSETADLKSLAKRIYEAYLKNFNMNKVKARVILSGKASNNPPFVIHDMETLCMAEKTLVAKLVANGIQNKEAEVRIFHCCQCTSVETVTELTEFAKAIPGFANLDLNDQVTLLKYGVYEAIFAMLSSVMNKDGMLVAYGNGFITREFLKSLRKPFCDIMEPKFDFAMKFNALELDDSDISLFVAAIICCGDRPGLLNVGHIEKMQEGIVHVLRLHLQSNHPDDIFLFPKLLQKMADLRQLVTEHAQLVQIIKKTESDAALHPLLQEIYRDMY
The experiment can be described thus: Agonist activity at human PPARalpha ligand binding domain expressed in human Hep G2 cells co-transfected with Gal4-DBD by luciferase reporter gene assay relative to Wy 14,643. Put shortly: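 HepG2 cells received the Gal4-receptor LBD construct (50 ng), pGal4UAS-luciferase (100 ng) and pCMVβ (300 ng) by calcium phosphate coprecipitation for 4 h. They were then treated in serum-free DMEM/F-12 with ligand or 0.1% ethanol for 20 h. Luciferase was normalized to β-galactosidase, and efficacy was expressed as percent of the Wy 14,643 maximum (100%). Values are mean ± SEM of 3–5 experiments in triplicate.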

Experiment [2] addresses Nuclear receptor subfamily 4 group A member 2 (Homo sapiens) (UniProt P43354). Briefly: Increase in transcriptional activity of Nurr1 ligand binding domain expressed in human Hep G2 cells co-transfected with Gal4-DBD by luciferase reporter gene assay. Put shortly: (§1)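 HepG2 cells transfected for 4 h by calcium phosphate coprecipitation with 100 ng pGal4UAS-luciferase, 50 ng Gal4-LBD receptor vector and 300 ng CMV-β-galactosidase plasmid for normalization. Cells were washed in PBS, then refed with serum-free DMEM/F-12 containing penicillin/streptomycin and compound or 0.1% ethanol vehicle for 20 h. Luciferase read-out was normalized to β-galactosidase. Experiments were repeated at least three times.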
Background: Reporter assays use an easily measured gene product as a stand-in for the process of interest.

In experiment [3] the target is T2, Retinoic acid receptor alpha (Homo sapiens) (UniProt P10276).
T2 sequence (whole entry): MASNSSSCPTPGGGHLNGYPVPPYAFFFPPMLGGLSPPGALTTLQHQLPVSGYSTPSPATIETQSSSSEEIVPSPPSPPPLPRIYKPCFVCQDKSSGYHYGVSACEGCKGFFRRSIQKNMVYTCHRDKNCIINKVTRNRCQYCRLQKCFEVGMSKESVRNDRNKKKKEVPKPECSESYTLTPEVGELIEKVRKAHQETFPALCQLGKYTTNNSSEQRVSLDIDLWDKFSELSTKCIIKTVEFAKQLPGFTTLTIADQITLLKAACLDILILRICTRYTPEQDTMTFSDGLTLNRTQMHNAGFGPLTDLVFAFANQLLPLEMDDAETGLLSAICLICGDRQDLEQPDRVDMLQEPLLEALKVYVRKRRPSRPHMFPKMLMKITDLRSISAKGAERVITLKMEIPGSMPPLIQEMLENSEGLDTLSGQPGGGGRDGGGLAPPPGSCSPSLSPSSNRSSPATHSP
The experiment can be described thus: Increase in transcriptional activity of RARalpha ligand binding domain expressed in human Hep G2 cells co-transfected with Gal4-DBD by luciferase reporter gene assay. Put shortly: as §1

Experiment [4] deals with T3, Peroxisome proliferator-activated receptor delta (Homo sapiens) (UniProt Q03181).
T3 sequence (whole entry): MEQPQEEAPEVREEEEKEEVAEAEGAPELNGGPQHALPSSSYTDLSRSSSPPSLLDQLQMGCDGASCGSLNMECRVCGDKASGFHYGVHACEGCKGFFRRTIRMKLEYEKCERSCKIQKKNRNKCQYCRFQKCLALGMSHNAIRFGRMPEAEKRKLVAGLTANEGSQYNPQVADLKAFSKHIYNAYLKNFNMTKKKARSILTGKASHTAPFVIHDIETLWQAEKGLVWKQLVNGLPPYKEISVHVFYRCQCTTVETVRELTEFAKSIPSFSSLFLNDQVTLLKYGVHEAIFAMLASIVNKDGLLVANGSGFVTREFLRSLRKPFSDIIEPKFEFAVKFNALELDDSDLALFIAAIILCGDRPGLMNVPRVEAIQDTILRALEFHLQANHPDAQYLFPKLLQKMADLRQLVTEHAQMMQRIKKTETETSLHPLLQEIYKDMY
The experiment can be described thus: Increase in transcriptional activity of human PPARbeta/delta ligand binding domain expressed in human Hep G2 cells co-transfected with Gal4-DBD by luciferase reporter gene assay. Put shortly:
as §1

Experiment [5] deals with T4, Hepatocyte nuclear factor 4-alpha (Homo sapiens) (UniProt P41235).
T4 sequence (whole entry): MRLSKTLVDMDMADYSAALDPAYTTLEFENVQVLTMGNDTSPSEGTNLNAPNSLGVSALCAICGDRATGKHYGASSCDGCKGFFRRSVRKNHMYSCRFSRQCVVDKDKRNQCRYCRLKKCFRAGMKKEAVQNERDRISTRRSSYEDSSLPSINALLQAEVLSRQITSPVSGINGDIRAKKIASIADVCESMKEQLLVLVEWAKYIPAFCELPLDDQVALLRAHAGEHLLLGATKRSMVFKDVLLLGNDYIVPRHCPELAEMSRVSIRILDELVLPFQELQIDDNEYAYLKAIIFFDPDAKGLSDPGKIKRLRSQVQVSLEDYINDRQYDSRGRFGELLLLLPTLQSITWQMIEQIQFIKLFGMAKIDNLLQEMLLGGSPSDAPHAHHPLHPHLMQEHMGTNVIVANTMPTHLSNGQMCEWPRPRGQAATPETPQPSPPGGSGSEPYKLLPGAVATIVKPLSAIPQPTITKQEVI
Briefly: Increase in transcriptional activity of HNF-4alpha ligand binding domain expressed in human Hep G2 cells co-transfected with Gal4-DBD by luciferase reporter gene assay. The procedure, abridged:
as §1

Active and inactive are the calls of the source. No cut-off for these calls is given here.

Sequence of Nuclear receptor subfamily 4 group A member 2 (Homo sapiens) (P43354 whole entry, the tested form may be a part): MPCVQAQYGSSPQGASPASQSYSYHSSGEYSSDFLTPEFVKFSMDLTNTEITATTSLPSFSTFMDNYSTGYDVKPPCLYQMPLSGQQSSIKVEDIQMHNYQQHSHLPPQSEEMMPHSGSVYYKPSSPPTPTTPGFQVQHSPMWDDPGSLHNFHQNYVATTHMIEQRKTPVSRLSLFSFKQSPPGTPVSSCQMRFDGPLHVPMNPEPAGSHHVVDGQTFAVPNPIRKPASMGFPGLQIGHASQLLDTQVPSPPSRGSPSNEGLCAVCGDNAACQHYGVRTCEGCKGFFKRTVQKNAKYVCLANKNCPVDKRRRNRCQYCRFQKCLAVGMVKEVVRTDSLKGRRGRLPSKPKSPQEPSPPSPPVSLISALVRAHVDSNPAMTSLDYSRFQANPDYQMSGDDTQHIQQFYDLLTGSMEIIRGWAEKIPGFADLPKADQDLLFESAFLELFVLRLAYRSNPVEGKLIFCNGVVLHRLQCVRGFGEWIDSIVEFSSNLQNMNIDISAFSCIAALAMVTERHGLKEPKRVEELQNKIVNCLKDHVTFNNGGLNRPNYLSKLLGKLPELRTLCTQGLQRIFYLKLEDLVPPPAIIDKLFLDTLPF

In experiment [1], `O=C(O)[C@H](Cc1ccccc1)Oc1ccc(-c2ccccc2)cc1` registered an Efficacy of 100%. Also, the outcome in experiment [2], in experiment [3], in experiment [4] and in experiment [5] was inactive.

With `O=C(O)[C@@H](Cc1ccccc1)Oc1ccc(-c2ccccc2)cc1`, the result in experiment [1], in experiment [2], in experiment [3], in experiment [4] and in experiment [5] was inactive.

These data come from ChEMBL document CHEMBL1151755, “Crystal structure of the peroxisome proliferator-activated receptor gamma (PPARgamma) ligand binding domain complexed with a novel partial agonist: a new region of the hydrophobic pocket could be exploited for drug design” (J Med Chem, 2008).
